Screening results from PubChem BioAssay.
S100A4 inh HTS = blocks human S100A4 binding to myosin IIA peptide; S100A4/TAMRA-MyoIIA peptide fluorescence polarization; inhibition, % at 10.7 µM; 360,000 tested, 0.14% active; AID 652163; P26447;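 active = mean inhibition of at least 70% across replicates, with every replicate also reaching that level; inconclusive = mean inhibition reaches 70% but some replicates fall short; inactive = mean inhibition below 70%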
Target sequence (P26447 whole entry, looked up): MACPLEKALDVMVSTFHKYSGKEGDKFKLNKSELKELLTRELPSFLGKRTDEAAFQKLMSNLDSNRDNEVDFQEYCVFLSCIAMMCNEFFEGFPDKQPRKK
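System – human S100A4 monomer protein, biochemical binding assay · Buffer or medium – Calcium-containing HEPES buffer, pH 7.2 · Timing – 5 min between mix addition and reading · Also added – TAMRA-labelled myosin IIA heavy-chain peptide probe, 5 nM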
FGF22 binding = binders of recombinant human FGF22 by thermal shift | Q9HCT0 | SYPRO orange fluorescence; percent of sucrose octasulfate shift, DMSO zero | activity (Tm shift, normalised), % at 9.99 µM | 340,000 tested, 1.5% active;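 active = mean Tm shift, scaled 0 neutral to 100 positive control, at about 1.3% or above, every replicate too, limit read from the data; inconclusive = no clear call, values can overlap the other calls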
Target sequence (Q9HCT0 whole entry, looked up): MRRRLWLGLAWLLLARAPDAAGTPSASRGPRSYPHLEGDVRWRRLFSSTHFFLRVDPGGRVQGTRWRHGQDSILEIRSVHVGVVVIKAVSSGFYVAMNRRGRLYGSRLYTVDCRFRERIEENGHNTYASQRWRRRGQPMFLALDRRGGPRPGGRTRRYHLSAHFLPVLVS
E-sel inducer = E-selectin induction on HUVECs; AID 686992; 260,000 tested, 0.37% active; HUVEC E-selectin immunofluorescence imaging; normalized: neutral wells 0, TNF-alpha wells 100; activation, % at 7.58 µM;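 active = mean E-selectin-positive cell signal at least 10% of the positive control, reached in at least 60% of replicates, without over 20% cell loss; inconclusive = no rule given, readout overlaps actives, possibly toxicity-flagged; inactive = the rest, including those meeting only one limit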
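Material: HUVEC primary endothelial cells; Amount: 3,000 cells per well; Dosing: single concentration; Medium: EGM-2 growth medium on 0.1% gelatin-coated wells; Read-out basis: percent E-selectin-positive cells; Signal: immunofluorescence imaging; Control set: TNF-alpha, DMSO.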
SIRT5 block = blocks human SIRT5 desuccinylation of peptide; AID 652115; Q9NXA8; Purified SirT5, succinyl-peptide AMC, trypsin-coupled fluorescence; 330,000 tested, 1.1% active; inhibition, % at 15 µM; in the data active = inhibition above about 15%; inconclusive = no clear call, values can overlap the other calls
Target sequence (Q9NXA8 whole entry, looked up): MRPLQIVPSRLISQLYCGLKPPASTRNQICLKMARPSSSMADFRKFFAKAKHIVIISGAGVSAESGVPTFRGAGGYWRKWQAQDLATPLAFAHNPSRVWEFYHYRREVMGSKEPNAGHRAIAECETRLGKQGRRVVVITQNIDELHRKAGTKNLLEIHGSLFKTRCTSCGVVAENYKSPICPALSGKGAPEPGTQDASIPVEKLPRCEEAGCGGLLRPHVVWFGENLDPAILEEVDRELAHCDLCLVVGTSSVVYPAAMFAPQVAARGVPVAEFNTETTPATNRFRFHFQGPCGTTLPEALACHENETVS
miR122 inh = inhibitors of miR-122 in Huh7 cells; 340,000 tested, 0.3% active; AID 602342; Huh7 miR-122 Renilla luciferase sensor, 48 h; neutral wells = 0, positive control = 100; activation (reporter increase), % at 12.5 µM;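 active = mean replicate activation score at least 90 and every replicate individually at or above 90; inconclusive = only one of the two criteria met; inactive = neither criterion met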;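 note: higher luciferase means less miR-122 activity so hits act as miR-122 inhibitors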
Starred values were filed as active, the others as inactive; [ ] = dose if it differs, or a comment. The list is not random: actives were taken first. Their share in the collection is about 2.5%.

Results for COc1ccc(NC(=O)N2CC(=O)N3[C@H](CO)[C@H](c4ccc(C#CCC5CCCC5)cc4)[C@@H]3C2)cc1 ?
S100A4 inh HTS: -2; E-sel inducer: 0; SIRT5 block: 2

What do the screens show for `N#CC(c1nc2ccccc2nc1N1CCCC1)S(=O)(=O)c1ccccc1` (stereo not given)?
miR122 inh: 17

Results for C[C@H]1CN([C@@H](C)CO)C(=O)Cc2cc(N(C)C)ccc2O[C@@H]1CN(C)C(=O)Nc1ccc(C(F)(F)F)cc1 ?
S100A4 inh HTS: 15; E-sel inducer: 0; SIRT5 block: -4; miR122 inh: 0[16.7 µM]

How did O=C(c1ccc(F)cc1)N1CC(=O)N2[C@H](C1)[C@H](c1ccc(C#CCC3CCCC3)cc1)[C@@H]2CO do in these assays?
S100A4 inh HTS: 11; FGF22 binding: 0; E-sel inducer: 0; SIRT5 block: 19*

How did Cc1nc(OCc2c(C)noc2C)c2ccccc2n1 do in these assays?
S100A4 inh HTS: 4; FGF22 binding: 43*; E-sel inducer: 0; SIRT5 block: -2

What do the screens show for `COc1ccc(CN(C)C[C@H]2OCCCC[C@@H](C)Oc3ccc(N(C)C)cc3C(=O)N([C@@H](C)CO)C[C@H]2C)cc1`?
S100A4 inh HTS: 11; FGF22 binding: -1; E-sel inducer: 0; SIRT5 block: -2; miR122 inh: -2[16.7 µM]

How did COc1ccc(NC(=O)c2c(F)cccc2Cl)cc1S(=O)(=O)N1CCOCC1 do in these assays?
S100A4 inh HTS: -3; FGF22 binding: 43*; E-sel inducer: 0; miR122 inh: 4

What do the screens show for `CC(C)NC(=O)Nc1ccc2c(c1)C(=O)N([C@H](C)CO)C[C@H](C)[C@H](CN(C)CC1CCCCC1)O2`?
S100A4 inh HTS: -11; FGF22 binding: 0; E-sel inducer: 0; SIRT5 block: -2; miR122 inh: -1[16.7 µM]

What do the screens show for `CN(CC(=O)NCCN1CCOCC1)S(=O)(=O)c1ccc(Cl)cc1`?
S100A4 inh HTS: 1; FGF22 binding: 43*; E-sel inducer: 0; miR122 inh: 0

Results for CC(C)CC#Cc1cnc2c(c1)C(=O)N([C@@H](C)CO)C[C@@H](C)[C@@H](CN(C)C(=O)c1cccc(F)c1)O2 ?
S100A4 inh HTS: -3; FGF22 binding: 0; E-sel inducer: 0; SIRT5 block: 2; miR122 inh: 4[16.7 µM]

Results for COc1ccc2c3c(n(C)c2c1)[C@H](CO)N(C)CC31CN(S(=O)(=O)c2cn(C)cn2)C1 ?
S100A4 inh HTS: 1; FGF22 binding: 0; E-sel inducer: 0

Results for CCc1nc2ccccc2c(C(=O)NCc2ccccc2)c1C ?
S100A4 inh HTS: 0; FGF22 binding: 43*; E-sel inducer: 2; SIRT5 block: -4

How did C/C(=N\NC(=O)c1cccc(N/N=C(\C)c2cc(O)ccc2O)c1)c1cc(O)ccc1O do in these assays?
S100A4 inh HTS: -2; FGF22 binding: 43*; E-sel inducer: 0; SIRT5 block: -2

Results for CO/N=C/C(C#N)=C/c1cc(C(=O)c2ccc(F)cc2)cn1C ?
S100A4 inh HTS: 0; FGF22 binding: 43*; SIRT5 block: 2; miR122 inh: 6

How did CC(C)(C)c1[nH]nc2c1C(c1ccco1)C(C#N)=C(N)O2 (stereo not given) do in these assays?
S100A4 inh HTS: -4; FGF22 binding: 44*; SIRT5 block: 1

What do the screens show for `COc1cccc2c1C(=O)c1c(O)c3c(c(O)c1C2=O)C[C@](O)(C(C)=O)C[C@H]3O[C@@H]1C[C@@H](N)[C@@H](O)[C@@H](C)O1`?
S100A4 inh HTS: active; FGF22 binding: 0; E-sel inducer: 146*; SIRT5 block: -2; miR122 inh: -31

What do the screens show for `CC(C)c1ccc(NC(=S)NCc2cccs2)cc1`?
miR122 inh: 102*

Results for CC(C)[C@H](NC(N)=O)C(=O)Nc1ccc(Oc2ccccc2)cc1 ?
S100A4 inh HTS: 1; FGF22 binding: 43*; SIRT5 block: 0; miR122 inh: -2

Results for C[C@H]1CN([C@@H](C)CO)S(=O)(=O)c2ccc(-c3ccncc3)cc2O[C@@H]1CN(C)C(=O)Nc1ccc(C(F)(F)F)cc1 ?
S100A4 inh HTS: -2; FGF22 binding: 0; E-sel inducer: 1; SIRT5 block: 2; miR122 inh: 15[16.7 µM]

Results for CC(C)C#Cc1ccc([C@H]2[C@@H](CO)N3C(=O)CN(C(=O)C4CCCCC4)C[C@H]23)cc1 ?
S100A4 inh HTS: 0; FGF22 binding: 1; E-sel inducer: 0; SIRT5 block: 1

What do the screens show for `COc1cccc(-c2ccc3c(c2)[C@@H]2[C@@H](CCN2C(=O)c2cccc(F)c2)[C@@H](CO)N3)c1`?
S100A4 inh HTS: -1; FGF22 binding: -1; E-sel inducer: inconclusive; SIRT5 block: 1; miR122 inh: -8[16.7 µM]

Results for COc1ccc2c3c(n(C)c2c1)[C@H](CO)N(C(=O)c1cccc(F)c1)CC31CN(CC2CC2)C1 ?
S100A4 inh HTS: 3; FGF22 binding: 0; E-sel inducer: 1; SIRT5 block: 6

How did CCCNC(=O)C[C@@H]1C[C@H]2c3cc(NC(=O)c4cccnc4)ccc3O[C@H]2[C@@H](CO)O1 do in these assays?
FGF22 binding: 0; E-sel inducer: 0; miR122 inh: 0[16.7 µM]

What do the screens show for `Cc1ccc(-c2ccc(CN3C(C(C)C)C(=O)N(Cc4cn(CCC5OCCO5)nn4)CCS3(=O)=O)cc2)c(C)c1` (stereo not given)?
S100A4 inh HTS: 0; FGF22 binding: 0; E-sel inducer: 0; SIRT5 block: 26*; miR122 inh: -2

What do the screens show for `CCC(C)NS(=O)(=O)c1ccc(OCC(=O)Nc2ccc3c(c2)OCCO3)cc1` (stereo not given)?
miR122 inh: 5

Results for O=C(c1c(O)cc(O)cc1O)C1c2c(cc(O)c3c2O[C@H](c2ccc(O)cc2)[C@@H](O)C3)OC1c1ccc(O)cc1 (stereo not given in full) ?
S100A4 inh HTS: -5; FGF22 binding: 1.5*; E-sel inducer: 0

How did Cc1ccccc1S(=O)(=O)NCC[C@@H]1CC[C@@H](NC(=O)C2CCCC2)[C@H](CO)O1 do in these assays?
S100A4 inh HTS: 9; FGF22 binding: 0; E-sel inducer: 0; SIRT5 block: 3; miR122 inh: 26[16.7 µM]

Results for Cc1cc(C(O)c2ncc(-c3ccccc3Cl)[nH]2)ccc1F (stereo not given) ?
S100A4 inh HTS: 28; FGF22 binding: 0; E-sel inducer: 1; SIRT5 block: 0; miR122 inh: 40

What do the screens show for `CSc1nnc2c(n1)OC(c1ccc(C(=O)O)cc1)N(C(C)=O)c1ccccc1-2` (stereo not given)?
S100A4 inh HTS: 28; FGF22 binding: 0; E-sel inducer: 0; miR122 inh: -2

How did O=C1N=c2ccccc2=C1c1sc(=S)n(NC(=O)c2cccc(O)c2)c1O do in these assays?
S100A4 inh HTS: -1; FGF22 binding: 17*; E-sel inducer: 11; SIRT5 block: 1
